Test results as given in ChEMBL document CHEMBL1136489 (Bioorg Med Chem Lett, 2003).

Assays:
Type in all cases: protein-complex assay
[1] = molecular target: Geranylgeranyl transferase type I (Homo sapiens, UniProt P49354+P53609); assay: In vitro inhibition of Geranylgeranyl protein transferase I
How it was run: (§1)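 Cell-free enzyme inhibition assay, run as previously described with modifications.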

[2] = molecular target: Protein farnesyl/geranylgeranyl transferase (Homo sapiens) (UniProt P49354+P49356+P53609); assay: Selectivity for Geranylgeranyl protein transferase I compared to farnesyl protein transferase
[3] = molecular target: Protein farnesyltransferase (Homo sapiens, UniProt P49354+P49356); assay: In vitro inhibition of farnesyl protein transferase; how it was run: as §1

SMILES	IC50 [1] [nM]	Selectivity [2]	IC50 [3] [nM]
CC(C)=CCC/C(C)=C/CC/C(C)=C/CC/C(C)=C/CONC(=O)CP(=O)(O)O	66	–	–
CC(C)=CCC/C(C)=C/CC/C(C)=C/CC/C(C)=C/CNC(=O)C(C)P(=O)(O)O (stereo unspecified)	111	> 90	> 10000
CCC(C(=O)NOC/C=C(\C)CC/C=C(\C)CC/C=C(\C)CCC=C(C)C)P(=O)(O)O (stereo unspecified)	146	> 68	> 10000
CC(C)=CCC/C(C)=C/CC/C(C)=C/CC/C(C)=C/CNC(=O)CP(=O)(O)O	275	18	5000
CC(C)=CCC/C(C)=C/CC/C(C)=C/CC/C(C)=C/CONC(=O)C(C)P(=O)(O)O (stereo unspecified)	151	> 66	> 10000
CCC(C(=O)NC/C=C(\C)CC/C=C(\C)CC/C=C(\C)CCC=C(C)C)P(=O)(O)O (stereo unspecified)	566	> 18	> 10000
